Calls of active or inactive are those of the source. No cut-off for these calls is given here.
How the values were obtained:
[1] = test system: SW-620; assay: Antiproliferative activity against human SW620 cells at 25 uM after 48 hrs by MTT assay; format: functional, cell-based
In short: (§1)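 Single-point screen at 25 µM in HCT116, SW620 and LOVO cells. Cells seeded at 10^4 cells/ml in DMEM + 10% FBS and left to adhere overnight at 37 °C, 5% CO2. MTT read 48 h after dosing with 0.1% DMSO as the negative control. Inhibition % = (1 − OD treated/OD control) × 100; mean ± SD of three measurements.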

[2] = test system: HCT-116; assay: Antiproliferative activity against human HCT116 cells at 25 uM after 48 hrs by MTT assay; format: functional, cell-based; in short: as §1
[3] = test system: LoVo; assay: Antiproliferative activity against human LoVo cells at 25 uM after 48 hrs by MTT assay; format: functional, cell-based; in short: as §1
[4] = target: Histone deacetylase; assay: Inhibition of HDAC in human HeLa cell nuclear extract using Boc-Lys (Ac)-AMC as substrate after 60 mins by fluorometric analysis; format: cell-based
[5] = test system: SW480; assay: Antiproliferative activity against human SW480 cells assessed as cell viability after 48 hrs by MTT assay; format: functional, cell-based; conditions: SW480, 48 h
[6] = Antiproliferative activity against human SW620 cells assessed as cell viability after 48 hrs by MTT assay; format: functional, cell-based; conditions: SW-620, 48 h
[7] = test system: LoVo; assay: Antiproliferative activity against human LoVo cells assessed as cell viability after 48 hrs by MTT assay; format: functional, cell-based
[8] = Antiproliferative activity against human HCT116 cells assessed as cell viability after 48 hrs by MTT assay; format: functional, cell-based, HCT-116; conditions: Homo sapiens, HCT-116, 48 h
[9] = target: T1, Histone deacetylase 8 (Homo sapiens, UniProt Q9BY41); assay: Inhibition of recombinant human HDAC8 using Boc-Lys (Ac)-AMC as substrate after 60 mins by fluorometric analysis
T1 sequence (Q9BY41 whole entry): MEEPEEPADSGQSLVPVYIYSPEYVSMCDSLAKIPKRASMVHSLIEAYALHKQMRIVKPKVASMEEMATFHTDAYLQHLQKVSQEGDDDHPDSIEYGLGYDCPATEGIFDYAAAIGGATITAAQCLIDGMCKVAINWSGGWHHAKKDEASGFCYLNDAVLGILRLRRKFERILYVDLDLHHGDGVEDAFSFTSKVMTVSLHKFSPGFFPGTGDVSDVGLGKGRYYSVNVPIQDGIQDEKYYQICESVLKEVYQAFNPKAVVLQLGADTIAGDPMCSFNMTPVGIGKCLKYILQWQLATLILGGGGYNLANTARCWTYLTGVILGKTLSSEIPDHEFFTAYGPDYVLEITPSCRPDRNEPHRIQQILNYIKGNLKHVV

[10] = test system: HCT-116; assay: Potency index, ratio of SAHA IC50 to compound IC50 for human HCT116 cells; format: functional
In short: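 HCT116 cells seeded at 10^4 cells/ml and adhered overnight, then treated 48 h over a concentration series with 0.1% DMSO as control. MTT readout; IC50 derived from inhibition % = (1 − OD treated/OD control) × 100, three independent measurements. Index = SAHA IC50 ÷ compound IC50.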

[11] = target: Histone deacetylase 1 (Homo sapiens, UniProt Q13547); assay: Inhibition of recombinant human HDAC1 using Boc-Lys (Ac)-AMC as substrate after 60 mins by fluorometric analysis
Chain of Histone deacetylase 1 (Q13547 whole entry): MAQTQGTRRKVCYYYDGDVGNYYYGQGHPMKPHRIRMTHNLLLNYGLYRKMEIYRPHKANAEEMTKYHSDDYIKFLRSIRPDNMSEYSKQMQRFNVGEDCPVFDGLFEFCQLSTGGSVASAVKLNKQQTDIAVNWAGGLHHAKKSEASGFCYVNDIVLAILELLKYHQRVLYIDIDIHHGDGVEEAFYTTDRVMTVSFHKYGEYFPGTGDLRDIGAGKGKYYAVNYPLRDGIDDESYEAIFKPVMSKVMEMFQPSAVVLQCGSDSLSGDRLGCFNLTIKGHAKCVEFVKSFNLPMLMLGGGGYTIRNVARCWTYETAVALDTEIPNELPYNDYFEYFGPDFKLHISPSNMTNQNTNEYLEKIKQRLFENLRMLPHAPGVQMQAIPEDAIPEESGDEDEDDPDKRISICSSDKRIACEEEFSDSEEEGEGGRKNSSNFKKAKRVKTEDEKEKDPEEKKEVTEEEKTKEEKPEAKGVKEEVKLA

[12] = target: T2, Protein deacetylase HDAC6 (Homo sapiens, UniProt Q9UBN7); assay: Inhibition of recombinant human HDAC6 using Boc-Lys (Ac)-AMC as substrate after 60 mins by fluorometric analysis
T2 sequence (Q9UBN7 whole entry): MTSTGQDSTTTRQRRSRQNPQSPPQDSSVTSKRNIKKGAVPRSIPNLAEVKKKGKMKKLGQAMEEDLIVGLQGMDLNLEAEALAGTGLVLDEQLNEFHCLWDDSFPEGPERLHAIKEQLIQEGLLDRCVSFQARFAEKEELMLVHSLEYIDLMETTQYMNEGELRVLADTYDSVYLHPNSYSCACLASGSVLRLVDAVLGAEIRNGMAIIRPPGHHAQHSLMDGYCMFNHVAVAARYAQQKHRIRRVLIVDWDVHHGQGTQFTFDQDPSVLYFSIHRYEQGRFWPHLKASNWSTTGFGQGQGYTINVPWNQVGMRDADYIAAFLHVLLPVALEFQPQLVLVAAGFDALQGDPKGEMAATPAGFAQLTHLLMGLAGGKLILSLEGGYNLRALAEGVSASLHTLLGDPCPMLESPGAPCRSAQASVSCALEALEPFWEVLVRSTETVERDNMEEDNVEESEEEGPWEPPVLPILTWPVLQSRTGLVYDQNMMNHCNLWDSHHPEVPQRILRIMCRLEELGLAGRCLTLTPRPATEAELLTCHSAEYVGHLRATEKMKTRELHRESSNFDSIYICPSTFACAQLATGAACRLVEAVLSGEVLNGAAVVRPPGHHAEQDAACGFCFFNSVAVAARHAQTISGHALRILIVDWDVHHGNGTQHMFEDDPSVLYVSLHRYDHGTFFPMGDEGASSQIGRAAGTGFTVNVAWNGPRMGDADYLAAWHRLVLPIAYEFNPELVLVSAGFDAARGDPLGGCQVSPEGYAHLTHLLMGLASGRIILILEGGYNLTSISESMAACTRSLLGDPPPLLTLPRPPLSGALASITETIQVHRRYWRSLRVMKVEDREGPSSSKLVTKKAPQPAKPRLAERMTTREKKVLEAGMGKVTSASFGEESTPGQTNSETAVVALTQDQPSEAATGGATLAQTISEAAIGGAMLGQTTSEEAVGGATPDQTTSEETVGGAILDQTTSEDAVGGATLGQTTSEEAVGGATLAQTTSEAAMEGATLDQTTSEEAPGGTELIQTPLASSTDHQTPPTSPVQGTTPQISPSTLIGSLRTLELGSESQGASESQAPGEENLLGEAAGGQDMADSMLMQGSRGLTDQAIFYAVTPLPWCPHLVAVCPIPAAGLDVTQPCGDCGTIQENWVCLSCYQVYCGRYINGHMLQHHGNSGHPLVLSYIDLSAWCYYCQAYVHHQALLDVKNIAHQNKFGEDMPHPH

IC50 [4] [µM]	IC50 [5] [µM]	IC50 [7] [µM]	IC50 [9] [µM]	IC50 [11] [µM]	IC50 [12] [µM]	Compound	Activity [1]	Activity [2]	Activity [3]	IC50 [6] [µM]	IC50 [8] [µM]	Ratio IC50 [10]
2.45	–	–	–	–	–	Cc1nc(C(=O)NCCC(=O)NO)cc2c1[nH]c1ccccc12	inactive	inactive	inactive	–	–	–
3.16	9.81	> 12.5	–	–	–	COc1ccc(-c2nc(NC(=O)NCC(=O)NO)cc3c4ccccc4n(C)c23)cc1	–	–	–	8.36	9.3	–
1.21	–	–	–	–	–	Cc1nc(C(=O)NCCCC(=O)NO)cc2c1[nH]c1ccccc12	inactive	inactive	inactive	–	–	–
6.17	–	–	–	–	–	O=C(CNC(=O)c1cc2c(cn1)[nH]c1ccccc12)NO	inactive	inactive	inactive	–	–	–
1.43	–	–	–	–	–	Cc1nc(C(=O)NCCCCCC(=O)NO)cc2c1[nH]c1ccccc12	inactive	inactive	inactive	–	–	–
1.05	> 12.5	> 12.5	–	–	–	COc1ccc(-c2nc(NC(=O)NCCCCCC(=O)NO)cc3c4ccccc4n(C)c23)cc1	–	–	–	9.53	8.76	–
0.67	4.65	3.77	0.39	0.13	0.061	COc1ccc(-c2nc(C(=O)NCCCC(=O)NO)cc3c2[nH]c2ccccc23)cc1	Active	Active	Active	4.46	2.72	2
2.24	10.1	9.36	–	–	–	COc1ccc(-c2nc(NC(=O)NCC(=O)NO)cc3c2[nH]c2ccccc23)cc1	–	–	–	7.12	8.52	–
3.23	–	–	–	–	–	O=C(CCNC(=O)c1cc2c(cn1)[nH]c1ccccc12)NO	inactive	inactive	inactive	–	–	–
3.02	10.5	> 12.5	–	–	–	COc1ccc(-c2nc(C(=O)NCC(=O)NO)cc3c2[nH]c2ccccc23)cc1	Active	Active	Active	6.92	> 12.5	–
0.86	5.8	6.24	–	–	–	COc1ccc(-c2nc(NC(=O)NCCCCC(=O)NO)cc3c4ccccc4n(C)c23)cc1	–	–	–	5.09	3.87	–
1.81	–	–	–	–	–	O=C(CCCCCNC(=O)c1cc2c(cn1)[nH]c1ccccc12)NO	inactive	inactive	inactive	–	–	–
1.33	4.4	5.66	–	–	–	COc1ccc(-c2nc(NC(=O)NCCC(=O)NO)cc3c4ccccc4n(C)c23)cc1	–	–	–	5.02	4.27	–
1.17	9.83	7.9	–	–	–	COc1ccc(-c2nc(C(=O)NCCCCCC(=O)NO)cc3c2[nH]c2ccccc23)cc1	Active	Active	Active	8.06	7.16	–
0.82	5.09	7.34	–	–	–	COc1ccc(-c2nc(NC(=O)NCCCCCC(=O)NO)cc3c2[nH]c2ccccc23)cc1	–	–	–	6.25	4.84	–
0.81	4.43	5.28	–	–	–	COc1ccc(-c2nc(C(=O)NCCCCC(=O)NO)cc3c2[nH]c2ccccc23)cc1	Active	Active	Active	2.53	3.35	–
0.35	1.73	2.17	0.2	0.079	0.093	COc1ccc(-c2nc(NC(=O)NCCCCC(=O)NO)cc3c2[nH]c2ccccc23)cc1	–	–	–	2.02	0.99	–
5.37	–	–	–	–	–	Cc1nc(C(=O)NCC(=O)NO)cc2c1[nH]c1ccccc12	inactive	inactive	inactive	–	–	–
1.26	–	–	–	–	–	Cc1nc(C(=O)NCCCCC(=O)NO)cc2c1[nH]c1ccccc12	inactive	inactive	inactive	–	–	–
0.43	3.11	3.61	0.43	0.11	0.36	COc1ccc(-c2nc(NC(=O)NCCC(=O)NO)cc3c2[nH]c2ccccc23)cc1	–	–	–	2.69	3.08	–
1.31	11.2	9.01	–	–	–	COc1ccc(-c2nc(C(=O)NCCC(=O)NO)cc3c2[nH]c2ccccc23)cc1	Active	Active	Active	6.73	8.64	–
1.56	–	–	–	–	–	O=C(CCCNC(=O)c1cc2c(cn1)[nH]c1ccccc12)NO	inactive	inactive	inactive	–	–	–
1.43	–	–	–	–	–	O=C(CCCCNC(=O)c1cc2c(cn1)[nH]c1ccccc12)NO	inactive	inactive	inactive	–	–	–
